pIC50: −log10 of the molar value.
Experiments:
[1] = target: T1, Polyunsaturated fatty acid 5-lipoxygenase (Homo sapiens, UniProt P09917); experiment: Inhibition of human recombinant 5-LO expressed in Escherichia coli BL21 using arachidonic acid as substrate after 10 mins
T1 sequence (P09917 whole entry): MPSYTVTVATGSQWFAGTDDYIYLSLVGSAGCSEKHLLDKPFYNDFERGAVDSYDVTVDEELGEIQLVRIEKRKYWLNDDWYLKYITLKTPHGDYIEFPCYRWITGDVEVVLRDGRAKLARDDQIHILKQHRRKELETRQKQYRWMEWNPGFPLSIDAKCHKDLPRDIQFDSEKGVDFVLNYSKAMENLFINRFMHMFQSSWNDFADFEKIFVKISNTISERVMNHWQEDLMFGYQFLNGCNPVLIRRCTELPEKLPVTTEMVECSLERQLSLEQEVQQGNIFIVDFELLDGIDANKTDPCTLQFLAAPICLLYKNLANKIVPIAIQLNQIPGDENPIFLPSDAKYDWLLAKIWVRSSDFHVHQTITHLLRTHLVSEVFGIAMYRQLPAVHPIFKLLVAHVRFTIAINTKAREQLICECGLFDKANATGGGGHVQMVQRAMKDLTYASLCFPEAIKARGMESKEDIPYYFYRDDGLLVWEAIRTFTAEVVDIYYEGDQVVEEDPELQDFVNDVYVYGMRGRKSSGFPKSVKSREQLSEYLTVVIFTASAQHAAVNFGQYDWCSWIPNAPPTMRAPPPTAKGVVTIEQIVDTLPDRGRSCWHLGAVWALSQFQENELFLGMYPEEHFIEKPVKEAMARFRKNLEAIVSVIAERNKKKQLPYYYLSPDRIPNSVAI
Outline: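 Purified 5-LO was diluted in PBS/EDTA and pre-incubated with compound for 5–10 min at 4 °C, then pre-warmed for 30 s at 37 °C. The reaction was started with 2 mM CaCl₂ plus AA, run 10 min at 37 °C and stopped with ice-cold methanol. Products were analysed by HPLC.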

[2] = target: T1, Polyunsaturated fatty acid 5-lipoxygenase; experiment: Inhibition of 5-LO in human PMNL using arachidonic acid as substrate preincubated for 15 mins
Outline: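 PMNL were isolated from buffy coats by dextran sedimentation, Nycoprep centrifugation and hypotonic lysis of erythrocytes, then resuspended in PBS pH 7.4 with 1 mg/mL glucose and 1 mM CaCl₂. Cells were pre-incubated with compound for 15 min at 37 °C, then stimulated with A23187 plus AA for 10 min at 37 °C. 15-LO comes from eosinophils and 12-LO from adhering platelets in the preparation. After methanol/HCl stop and PGB₁ addition, metabolites were extracted and quantified by HPLC. Mean ± S.E.M., n = 3–4.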

pIC50 [1] | pIC50 [2] | SMILES
< 5.00 | < 5.00 | O=C1C=C(Cc2ccccc2)C(=O)CC1=O
< 5.00 | < 5.00 | O=C1CC(=O)C(=O)C(CC2CCCCC2)C1=O
< 5.00 | < 5.00 | COC1=CC(=O)C(=O)C(Cc2ccc3ccccc3c2)C1=O (stereo not drawn)
< 5.00 | < 5.00 | COC1=CC(=O)C(=O)C(Cc2ccccc2)C1=O (stereo not drawn)

From BindingDB's records for doi:10.1016/j.ejmech.2013.06.039 (University of Salerno, 2013)
